Compound activity: PubChem, several laboratories
MEKK2 mut-MEK5: signal of MEK5 binding to mutant human MEKK2 PB1 domain. AID 1530. hit rate 0.35% among 290,000. percent response, % at 10 µM. bead flow cytometry, Alexa488-MEK5 binding to MEKK2 mutant; in the data active = percent response above about 24%, passing the limit was not always enough
MEKK2wt PB1 HTS: raises or lowers MEK5 binding to wildtype human MEKK2 PB1 domain. Q9Y2U5. bead flow cytometry, Alexa488-MEK5 binding to MEKK2 WT; actives lie on both sides. binding response (% of control), % at 10 µM. hit rate 1.1% among 290,000. AID 1531; in the data active = binding response below about 67% or above about 130%
T cell HTS: modulates CD8 T cell binding to vesicles | 2C CD8+ T cell-vesicle binding, flow cytometry; hits give low values | AID 2052 | hit rate 0.068% among 330,000 | response (vesicle binding), % at 7 µM;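 active = response, share of CD8 T cells binding vesicles, and their 90th percentile fluorescence all below set limits, cut at about 80% in these data, passing the limit was not always enough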;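 also: values below 100% mean blocked vesicle binding to the CD8+ T cells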
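incubation = binding step 1.5 h, 37 °C, antibody labelling 20 min, ice | test system = 2C mouse CD8+ T cells | read-out basis = percent CD8+ FL2 mean versus row control | controls = Peptide-free naked vesicles (low) and QL9 vesicles with 0.7% DMSO vehicle (high) | detection = flow cytometry of vesicle-bound cells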
UCH37 inh: human UCH37 deubiquitinating enzyme inhibition. Q9Y5K5. purified proteasome/UCH37, Ub-AMC cleavage fluorescence. inhibition, % (concentration not given with the values). hit rate 0.33% among 330,000. AID 588478;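 active = mean inhibition over replicate wells above about 20%, limit read from the data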;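 also: 0% = compound-free wells with enzyme and 100% = wells lacking proteasome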
Target sequence (Q9Y5K5 whole entry, looked up): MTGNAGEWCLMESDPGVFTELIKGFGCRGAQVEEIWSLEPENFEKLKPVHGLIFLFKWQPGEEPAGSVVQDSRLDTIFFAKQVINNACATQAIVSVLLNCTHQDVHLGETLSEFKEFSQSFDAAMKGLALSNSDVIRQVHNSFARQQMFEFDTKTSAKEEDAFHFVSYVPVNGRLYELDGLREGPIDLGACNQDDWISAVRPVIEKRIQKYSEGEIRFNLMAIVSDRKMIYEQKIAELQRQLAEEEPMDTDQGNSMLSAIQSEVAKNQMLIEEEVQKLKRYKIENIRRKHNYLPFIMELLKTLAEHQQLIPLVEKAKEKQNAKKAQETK
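Signal – fluorescence, ex 355 nm, em 460 nm · System – Proteasome-bound UCH37 · Input – 0.15 nM proteasome as dispensed · Timing – 30 min preincubation with enzyme, 25 min cleavage at room temperature · Read-out basis – percent inhibition of cleavage signal versus uninhibited and no-proteasome wells · Medium – Tris-HCl pH 7.4 with ATP-MgCl2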
MEKK3 PB1 HTS: MEKK3-MEK5 PB1 interaction, increase or decrease; Q99759; bead-based flow cytometry, Alexa488-MEK5 binding to MEKK3; actives lie on both sides; 0 = blocked by unlabeled MEK5, 100 = vehicle; binding response (% of control), % at 10 µM; hit rate 1.4% among 290,000;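 active = binding response more than 3 SD above or below the average of its plate-row segment, actives on both sides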;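 also: Alexa488 bead fluorescence after subtracting the streptavidin-only scavenger bead signal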
Rce1 inhib: yeast Ras-converting enzyme inhibition | yeast membranes, quenched prenylated peptide cleavage fluorescence | calls only | hit rate 0.27% among 290,000 | AID 2563;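 active = fall in fluorescence gain of 50% or more versus controls, with final raw signal at or below 3038400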;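 also: plate controls were neutral control wells for no effect and wells lacking membranes for full effect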
Target sequence (Q03530 whole entry, looked up): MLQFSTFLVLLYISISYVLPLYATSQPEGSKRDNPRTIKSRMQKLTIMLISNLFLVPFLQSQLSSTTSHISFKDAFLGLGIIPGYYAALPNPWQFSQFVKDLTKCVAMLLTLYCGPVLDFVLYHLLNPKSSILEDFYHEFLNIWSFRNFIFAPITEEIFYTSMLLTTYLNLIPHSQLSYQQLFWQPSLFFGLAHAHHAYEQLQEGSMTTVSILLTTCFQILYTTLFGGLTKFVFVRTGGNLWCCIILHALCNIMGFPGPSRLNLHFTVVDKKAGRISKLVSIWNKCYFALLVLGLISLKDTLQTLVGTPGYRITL
MEKK2wt confirm: raises or lowers MEK5 binding to wildtype human MEKK2, retest; shares compounds with MEKK3 PB1 HTS; binding response (% of control), % at 10 µM; bead flow cytometry, Alexa488-MEK5 binding to MEKK2 WT; actives lie on both sides; hit rate 2.4% among 5,900; in the data active = binding response below about 16% or above about 210%; inactive = in between
MEKK2mut confirm: signal of MEK5 binding to mutant human MEKK2, retest. percent response, % at 10 µM. bead flow cytometry, Alexa488-MEK5 binding to MEKK2 mutant. hit rate 2% among 5,900. shares compounds with MEKK3 PB1 HTS. AID 1893; in the data active = percent response mostly above about 71%, no sharp cut-off; inactive = mostly below about 38%;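 also: higher means compound restores mutant binding toward wildtype level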
MEKK3 confirm: confirmation of inhibitors of MEK5 binding to human MEKK3. bead flow cytometry, Alexa488-MEK5 binding to MEKK3; hits give low values. hit rate 1.8% among 5,900. shares compounds with MEKK3 PB1 HTS. binding response (% of control), % at 10 µM;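 active = binding response below 72% of control, or above a set upper limit, though filed actives all read lower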;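 also: 100% = DMSO only wells and 0% = binding blocked by excess unlabeled MEK5; lower values mean stronger disruption of MEK5 binding to MEKK3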
* marks the source's active call; other numbers are inactive results; i = inactive; / = no result given; [ ] = remark or other dose. The list is not random: actives were taken first. Their share in the collection is about 2.5%.

SMILES	MEKK2 mut-MEK5	MEKK2wt PB1 HTS	T cell HTS	UCH37 inh	MEKK3 PB1 HTS	Rce1 inhib	MEKK2wt confirm	MEKK2mut confirm	MEKK3 confirm
Nc1cc2nc[nH]c2cc1N	-23	41*[inhibitor]	/	1	31*[inhibitor]	i	76	-18	69*
Cc1ccc(C2=NNC(=O)C(c3c[nH]c4ccccc34)C2)cc1 (stereo not drawn)	-1	116	854	-1	128*	i	106	2	102
O=C(NCCCN1CCOCC1)C1CC(=O)N(CCc2ccccc2)C1 (stereo not drawn)	2	103	378	-1	100	i	/	/	/
c1ccc(CN2CCC(Nc3nc(-c4cccs4)nc4ccccc34)CC2)cc1	27	188*	346	/	116	i	173	40	112
Cc1nc(NC(=O)C23CC4CC(CC(C4)C2)C3)sc1Cc1ccc2c(c1)OCO2	30	147*	523	4	108	i	131	15	105
Cn1cc(Br)c(C(=O)NN=Cc2cc3c(cc2Cl)OCO3)n1	/	/	/	-3	/	/	/	/	/
CS(=O)(=O)N1N=C(c2cccs2)CC1c1ccccc1F (stereo not drawn)	3	-4.0*[inhibitor]	230	3	99	i	102	6	105
COc1cc(CNCc2cccs2)ccc1OCc1ccccc1	/	/	607	0	/	i	/	/	/
Cn1cccc1C=NNC(=O)c1ccn[nH]1	/	/	/	5	/	/	/	/	/
Cc1cccc(OCC(O)Cn2ccnc2C)c1 (stereo not drawn)	4	116	107	1	107	i	/	/	/
O=C1CCC([N+](=O)[O-])C(c2cc3c(cc2Br)OCO3)N1 (stereo not drawn)	2	108	537	1	156*	i	124	8	113
O=C(COc1cccc2cccnc12)NN=Cc1cccn1-c1ccc(F)cc1	/	/	/	4	/	/	/	/	/
O=C(NCc1ccco1)C1CC(c2c(Cl)cccc2Cl)=NO1 (stereo not drawn)	3	98	/	-2	98	i	/	/	/
CCN1CCN(Cc2ccc(NC(=O)c3cc(NC(=O)C(=O)c4c[nH]c5ccccc45)cc(OC)c3)cc2C(F)(F)F)CC1	131*	195*	i	4	109	i	227*	146*	112
CC(C)c1c(C(=O)NN=Cc2ccc(-c3ccccc3)cc2)nnn1-c1nonc1N	/	/	/	-1	/	/	/	/	/
COc1ccc([N+](=O)[O-])cc1NC(=O)C(C)Sc1ccccc1 (stereo not drawn)	1	101	0	5	100	i	/	/	/
COc1cc(CCCN2C(=O)C(=O)NC[C@@H]2c2ccccc2)cc(OC)c1OC	1	94	372	2	94	i	/	/	/
COc1cc(CNCCc2ccccc2)cc(Cl)c1OCc1ccccc1	37	192*	840	3	101	i	202	73*	112
Cc1cccc(NC(=O)CCC(=O)OCC(=O)c2ccc(Oc3ccc([N+](=O)[O-])cc3)cc2)c1	-1	94	248	2	68*[inhibitor]	i	103	8	107
COc1cc(C(CCN2CCCC2)c2c(OC)cc(OC)c3ccc(=O)oc23)cc(OC)c1OC (stereo not drawn)	5	98	180	1	94	i	/	/	/
O=C(NCC(F)(F)F)Nc1cccnc1	22	121	400	2	127*	/	105	1	101
O=C(NC1CCN(Cc2ccccc2)CC1)c1ccc(Cn2c(=S)[nH]c3ccc(N4CCOCC4)cc3c2=O)cc1	26	154*	129	-46	110	i	162	39	104
COc1ccc(NS(=O)(=O)c2cccc(C(=O)NN=Cc3cn(-c4ccccc4)nc3-c3ccc(OC)cc3)c2)cc1	/	/	/	-13	/	/	/	/	/
CN(C)CCNc1ncnc2c1sc1nc(N3CCOCC3)c3c(c12)CC(C)(C)SC3	14	141*	i	-19	105	i	141	20	107
CCCn1c(=O)c2ccccc2n2c(SCc3nc4ccccc4s3)nnc12	-26	-2.0*[inhibitor]	685	0	1.0*[inhibitor]	i	103	2	106
SMILES	MEKK2 mut-MEK5	MEKK2wt PB1 HTS	T cell HTS	UCH37 inh	MEKK3 PB1 HTS	Rce1 inhib	MEKK2wt confirm	MEKK2mut confirm	MEKK3 confirm
O=C(CSCC(=O)N1CCOCC1)Nc1nc(-c2ccccc2)cs1	22	118	121	4	131*	/	96	-1	98
CCOC(=O)N1CCN(C(=O)c2ccc3c(=O)n(CCc4ccccc4)c(=O)[nH]c3c2)CC1	9	125	303	2	125*	i	102	0	104
N=C1C(=O)OCC1c1ccccc1NC(=O)c1ccccc1 (stereo not drawn)	2	105	144	3	107	i	/	/	/
CCN(CC)S(=O)(=O)c1cc(C(=O)Nc2ccccc2[N+](=O)[O-])ccc1Cl	-2	98	163	0	102	i	/	/	/
COCCCNC(=O)c1ccc2c(c1)OCO2	-7	73	270	5	67*[inhibitor]	i	100	-3	103
FC(F)(F)c1nnc2ccc(N3CCCCCC3)nn12	-14	91	227	7	81*[inhibitor]	/	98	-2	100
Nc1ccc(C(=O)NN=Cc2sc(N3CCOCC3)nc2-c2ccccc2)cc1	/	/	/	-33	/	/	/	/	/
CCCSc1ncnc2sc(C)c(C)c12	-46	8.0*[inhibitor]	453	2	4.0*[inhibitor]	i	10*[inhibitor]	-37	52*
COc1ccc(C=NNC(=O)C2C3CCCCC32C)cc1OC (stereo not drawn)	/	/	/	6	/	/	/	/	/
CCOc1ccccc1-n1c(SCC(=O)N2CCCc3ccccc32)nnc1-c1cccnc1	-1	104	280	2	132*	i	112	4	105
CN(C)C(=O)c1cc(C(=O)c2ccc(F)cc2Cl)c[nH]1	7	106	246	1	105	i	/	/	/
